Reference: ChEMBL document CHEMBL5331111, “Synthetic Biology Facilitates Semisynthetic Development of Type V Glycopeptide Antibiotics Targeting Vancomycin-Resistant Enterococcus” (J Med Chem, 2023)
≈ marks a conversion by molar mass, not a printed value.

What was measured:
Type in all cases: functional
[1] = system: Mycolicibacterium smegmatis; test: Antimycobacterial activity against Mycobacterium smegmatis MC2 155 assessed as inhibition of bacterial growth measured after 2 days by resazurin dye based analysis; conditions: MC2 155, 48 h, time 2 day
Outline: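 Strains grown in 7H9 broth with 0.2% glycerol, 10% OADC and 0.05% Tween-80. Inoculum was about 5 × 10^5 CFU/mL, checked by plating on 7H10/OADC agar to be 3–8 × 10^5. Read at 2 days for M. smegmatis and 7 days for M. tuberculosis H37Ra, M. bovis and M. avium. Resazurin 30 μg/mL was then added for one further day. Values are averages of at least two experiments.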

Enterococcus faecium = test: Antibacterial activity against vancomycin-resistant Enterococcus faecium ATCC 700221 assessed as inhibition of bacterial growth by Mueller-Hinton broth based assay
Enterococcus faecalis = test: Antibacterial activity against vancomycin-resistant Enterococcus faecalis ATCC 51299 assessed as inhibition of bacterial growth by Mueller-Hinton broth based assay
Staphylococcus aureus = test: Antibacterial activity against Staphylococcus aureus ATCC 33591 assessed as reduction in bacterial growth by Mueller-Hinton broth based assay
Outline: (§1)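 Broth MIC by standard procedure in Mueller-Hinton broth, for both B. subtilis 168 and S. aureus ATCC 33591.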

Bacillus subtilis = test: Antibacterial activity against Bacillus subtilis 168 assessed as reduction in bacterial growth by Mueller-Hinton broth based assay; outline: as §1

Compound	MIC [1]	MIC (Enterococcus faecium)	MIC (Enterococcus faecalis)	MIC (Staphylococcus aureus)	MIC (Bacillus subtilis)
CNCCNC(=O)[C@@H]1NC(=O)[C@@H]2Cc3ccc(cc3)Oc3cc4cc(c3O)-c3ccc5c(c[nH]c5c3)C[C@@H](NC(=O)C(N)c3ccc(O)cc3)C(=O)N[C@H](c3ccc(O)cc3)C(=O)N[C@H]4C(=O)N[C@@H](C(=O)N2C)c2ccc(cc2)Oc2cc1ccc2O (stereo not given in full)	0.5 µg/mL (≈ 0.425 µM)	1 µg/mL (≈ 0.849 µM)	4 µg/mL (≈ 3.4 µM)	–	–
CN1C(=O)[C@@H]2NC(=O)[C@@H]3NC(=O)[C@@H](c4ccc(O)cc4)NC(=O)[C@H](NC(=O)C(Nc4cccc(F)c4F)c4ccc(O)cc4)Cc4c[nH]c5cc(ccc45)-c4cc3cc(c4O)Oc3ccc(cc3)C[C@H]1C(=O)N[C@@H](C(=O)O)c1ccc(O)c(c1)Oc1ccc2cc1 (stereo not given in full)	> 128 µg/mL	16 µg/mL (≈ 13 µM)	16 µg/mL (≈ 13 µM)	16 µg/mL (≈ 13 µM)	8 µg/mL (≈ 6.49 µM)
CN1C(=O)[C@@H]2NC(=O)[C@@H]3NC(=O)[C@@H](c4ccc(O)cc4)NC(=O)[C@H](NC(=O)C(Nc4cccc(C(F)(F)F)c4)c4ccc(O)cc4)Cc4c[nH]c5cc(ccc45)-c4cc3cc(c4O)Oc3ccc(cc3)C[C@H]1C(=O)N[C@@H](C(=O)O)c1ccc(O)c(c1)Oc1ccc2cc1 (stereo not given in full)	> 128 µg/mL	16 µg/mL (≈ 12.6 µM)	8 µg/mL (≈ 6.32 µM)	8 µg/mL (≈ 6.32 µM)	4 µg/mL (≈ 3.16 µM)
CN1C(=O)[C@@H]2NC(=O)[C@@H]3NC(=O)[C@@H](c4ccc(O)cc4)NC(=O)[C@H](NC(=O)C(Nc4cccc(-c5ccc(F)cc5)c4)c4ccc(O)cc4)Cc4c[nH]c5cc(ccc45)-c4cc3cc(c4O)Oc3ccc(cc3)C[C@H]1C(=O)N[C@@H](C(=O)O)c1ccc(O)c(c1)Oc1ccc2cc1 (stereo not given in full)	> 128 µg/mL	16 µg/mL (≈ 12.4 µM)	16 µg/mL (≈ 12.4 µM)	> 128 µg/mL	> 128 µg/mL
CN1C(=O)[C@@H]2NC(=O)[C@@H]3NC(=O)[C@@H](c4ccc(O)cc4)NC(=O)[C@H](NC(=O)C(Nc4cccc(O)c4)c4ccc(O)cc4)Cc4c[nH]c5cc(ccc45)-c4cc3cc(c4O)Oc3ccc(cc3)C[C@H]1C(=O)N[C@@H](C(=O)O)c1ccc(O)c(c1)Oc1ccc2cc1 (stereo not given in full)	> 128 µg/mL	4 µg/mL (≈ 3.3 µM)	4 µg/mL (≈ 3.3 µM)	4 µg/mL (≈ 3.3 µM)	0.5 µg/mL (≈ 0.412 µM)
CN1C(=O)[C@@H]2NC(=O)[C@@H]3NC(=O)[C@@H](c4ccc(O)cc4)NC(=O)[C@H](NC(=O)C(NCCO)c4ccc(O)cc4)Cc4c[nH]c5cc(ccc45)-c4cc3cc(c4O)Oc3ccc(cc3)C[C@H]1C(=O)N[C@@H](C(=O)OCCO)c1ccc(O)c(c1)Oc1ccc2cc1 (stereo not given in full)	16 µg/mL (≈ 13.2 µM)	–	–	32 µg/mL (≈ 26.5 µM)	–
CN[C@H](CC(C)C)C(=O)N[C@H]1C(=O)N[C@@H](CC(N)=O)C(=O)N[C@H]2C(=O)N[C@H]3C(=O)N[C@H](C(=O)N[C@H](C(=O)O)c4cc(O)cc(O)c4-c4cc3ccc4O)[C@H](O)c3ccc(c(Cl)c3)Oc3cc2cc(c3O[C@@H]2O[C@H](CO)[C@@H](O)[C@H](O)[C@H]2O[C@H]2C[C@](C)(N)[C@H](O)[C@H](C)O2)Oc2ccc(cc2Cl)[C@H]1O [VANCOMYCIN]	4 µg/mL (≈ 2.76 µM)	> 128 µg/mL	32 µg/mL (≈ 22.1 µM)	–	0.5 µg/mL (≈ 0.345 µM)
CN(C)CCCNCCCNC(=O)[C@@H]1NC(=O)[C@@H]2Cc3ccc(cc3)Oc3cc4cc(c3O)-c3ccc5c(c[nH]c5c3)C[C@@H](NC(=O)Cc3ccc(O)cc3)C(=O)N[C@H](c3ccc(O)cc3)C(=O)N[C@H]4C(=O)N[C@@H](C(=O)N2C)c2ccc(cc2)Oc2cc1ccc2O	1 µg/mL (≈ 0.802 µM)	2 µg/mL (≈ 1.6 µM)	16 µg/mL (≈ 12.8 µM)	> 128 µg/mL	8 µg/mL (≈ 6.41 µM)
CN1C(=O)[C@@H]2NC(=O)[C@@H]3NC(=O)[C@@H](c4ccc(O)cc4)NC(=O)[C@H](NC(=O)C(Nc4ccccn4)c4ccc(O)cc4)Cc4c[nH]c5cc(ccc45)-c4cc3cc(c4O)Oc3ccc(cc3)C[C@H]1C(=O)N[C@@H](C(=O)O)c1ccc(O)c(c1)Oc1ccc2cc1 (stereo not given in full)	–	16 µg/mL (≈ 13.4 µM)	16 µg/mL (≈ 13.4 µM)	–	4 µg/mL (≈ 3.34 µM)
CN1C(=O)[C@@H]2NC(=O)[C@@H]3NC(=O)[C@@H](c4ccc(O)cc4)NC(=O)[C@H](NC(=O)C(Nc4ccc(O)c(O)c4O)c4ccc(O)cc4)Cc4c[nH]c5cc(ccc45)-c4cc3cc(c4O)Oc3ccc(cc3)C[C@H]1C(=O)N[C@@H](C(=O)O)c1ccc(O)c(c1)Oc1ccc2cc1 (stereo not given in full)	> 128 µg/mL	16 µg/mL (≈ 12.8 µM)	8 µg/mL (≈ 6.42 µM)	16 µg/mL (≈ 12.8 µM)	4 µg/mL (≈ 3.21 µM)
CCCCCCCCNC(C(=O)N[C@@H]1Cc2c[nH]c3cc(ccc23)-c2cc3cc(c2O)Oc2ccc(cc2)C[C@H]2C(=O)N[C@@H](C(=O)O)c4ccc(O)c(c4)Oc4ccc(cc4)[C@@H](NC(=O)[C@@H]3NC(=O)[C@@H](c3ccc(O)cc3)NC1=O)C(=O)N2C)c1ccc(O)cc1 (stereo not given in full)	–	–	8 µg/mL (≈ 6.49 µM)	–	–
CCCCCCCCCCCNC(C(=O)N[C@@H]1Cc2c[nH]c3cc(ccc23)-c2cc3cc(c2O)Oc2ccc(cc2)C[C@H]2C(=O)N[C@@H](C(=O)O)c4ccc(O)c(c4)Oc4ccc(cc4)[C@@H](NC(=O)[C@@H]3NC(=O)[C@@H](c3ccc(O)cc3)NC1=O)C(=O)N2C)c1ccc(O)cc1 (stereo not given in full)	–	–	4 µg/mL (≈ 3.14 µM)	16 µg/mL (≈ 12.5 µM)	–
CN1C(=O)[C@@H]2NC(=O)[C@@H]3NC(=O)[C@@H](c4ccc(O)cc4)NC(=O)[C@H](NC(=O)C(NCCCCCCB(O)O)c4ccc(O)cc4)Cc4c[nH]c5cc(ccc45)-c4cc3cc(c4O)Oc3ccc(cc3)C[C@H]1C(=O)N[C@@H](C(=O)OCCCCCCB(O)O)c1ccc(O)c(c1)Oc1ccc2cc1 (stereo not given in full)	–	–	64 µg/mL (≈ 46.5 µM)	–	–
CN1C(=O)[C@@H]2NC(=O)[C@@H]3NC(=O)[C@@H](c4ccc(O)cc4)NC(=O)[C@H](NC(=O)Cc4ccc(O)cc4)Cc4c[nH]c5cc(ccc45)-c4cc3cc(c4O)Oc3ccc(cc3)C[C@H]1C(=O)N[C@@H](C(=O)NCCC[N+]1(C)CCCC1)c1ccc(O)c(c1)Oc1ccc2cc1	1 µg/mL	8 µg/mL	–	> 128 µg/mL	–
CN1C(=O)[C@@H]2NC(=O)[C@@H]3NC(=O)[C@@H](c4ccc(O)cc4)NC(=O)[C@H](NC(=O)C(NC(=O)OC(C)(C)C)c4ccc(O)cc4)Cc4c[nH]c5cc(ccc45)-c4cc3cc(c4O)Oc3ccc(cc3)C[C@H]1C(=O)N[C@@H](C(=O)O)c1ccc(O)c(c1)Oc1ccc2cc1 (stereo not given in full)	–	16 µg/mL (≈ 13.1 µM)	–	–	–
CN(C)CCCNC(=O)[C@@H]1NC(=O)[C@@H]2Cc3ccc(cc3)Oc3cc4cc(c3O)-c3ccc5c(c[nH]c5c3)C[C@@H](NC(=O)C(N)c3ccc(O)cc3)C(=O)N[C@H](c3ccc(O)cc3)C(=O)N[C@H]4C(=O)N[C@@H](C(=O)N2C)c2ccc(cc2)Oc2cc1ccc2O (stereo not given in full)	–	2 µg/mL (≈ 1.66 µM)	–	–	–
CN1C(=O)[C@@H]2NC(=O)[C@@H]3NC(=O)[C@@H](c4ccc(O)cc4)NC(=O)[C@H](NC(=O)C(NCCS(=O)(=O)O)c4ccc(O)cc4)Cc4c[nH]c5cc(ccc45)-c4cc3cc(c4O)Oc3ccc(cc3)C[C@H]1C(=O)N[C@@H](C(=O)OCCS(=O)(=O)O)c1ccc(O)c(c1)Oc1ccc2cc1 (stereo not given in full)	–	> 128 µg/mL	> 128 µg/mL	> 128 µg/mL	–
CCCCNC(C(=O)N[C@@H]1Cc2c[nH]c3cc(ccc23)-c2cc3cc(c2O)Oc2ccc(cc2)C[C@H]2C(=O)N[C@@H](C(=O)O)c4ccc(O)c(c4)Oc4ccc(cc4)[C@@H](NC(=O)[C@@H]3NC(=O)[C@@H](c3ccc(O)cc3)NC1=O)C(=O)N2C)c1ccc(O)cc1 (stereo not given in full)	–	–	–	16 µg/mL (≈ 13.6 µM)	–
